Test [1] is filed under the species Mus musculus. Kind of test: Compound was evaluated for IL 4 production inhibition from mice splenocytes stimulated by anti-CD3 mAb. The class given is functional. In outline: (§1)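 Th-2 clone D10.G4.1, restimulated with conalbumin (100 µg/mL) plus mitomycin C-treated AKR/J splenocytes as antigen-presenting cells, thawed and grown 3 days with Rat T-STIM. Cells at 4 × 10⁴/well, 3.5 h without T-STIM, drug 30 min (DMSO ≤0.1%). Stimulated with anti-CD3 mAb (final 1:100) for 16 h; IL-4 or IL-5 measured in supernatant. IC50 estimated over a concentration range.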

For test [2], the species on record is Mus musculus. Nature of the test: Compound was evaluated for IL 5 production inhibitio from mice splenocytes stimulated by anti-CD3 mAb. The class given is functional. Summed up: as §1
The species entered for test [3] is Rattus norvegicus. Nature of the test: Inhibition of tetraethylammonium chloride(TEA)-induced acetylcholine hyperactivity in rat tracheal segments by the compound. Format: functional. As to conditions: Trachea. In outline: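 Male Wistar rat tracheal rings in Krebs-Henseleit at 37 °C, 1 g preload, isotonic. Acetylcholine cumulative curves run alone, with TEA (10 mM, 30 min), and with drug (30 min before TEA) plus TEA. Percent inhibition of hyperreactivity taken from contraction at 100 µM acetylcholine, 3-5 preparations; screening at 30 µM, and IC50 by regression from 3-4 concentrations if inhibition exceeds 50%.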

Test [4] relates to Rattus norvegicus. Nature of the test: Compound was evaluated in vivo for inhibition of Ovalbumin induced rhinitis in anesthetized rats after topical administration (nasal perfusion). The class given is functional, organism-based. In outline:
(§2)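 Male Brown Norway rats sensitized ip with OVA 0.5 mg/kg + Al(OH)₃ 7.5 mg/kg, used on day 20-21 under thiopental (50 mg/kg ip). Nasal cavity perfused with PBS; drug given by 30 min topical perfusion in PBS, iv 30 min or po 60 min before OVA challenge.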

The species entered for test [5] is Rattus norvegicus. Kind of test: Inhibition of histamine release in rat mast cells. Format: functional, cell-based.
The subject of test [6] is Cavia porcellus. Nature of the test: Inhibition of Late Phase Eosinophilia in Bronchoalveolar Lavage (BAL) of Guinea Pigs 2 hr after peroral administration at a dose of 30 mg/kg. As to conditions: route oral. The class given is functional. In outline: (§3)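 Male Dunkin-Hartley guinea pigs sensitized ip with OVA 20 µg + Al(OH)₃ 20 mg on two consecutive days; 14 days later mepyramine 10 mg/kg ip given before aerosol OVA challenge (5 mg/mL nebulized). Drug given ip or by oral gavage 2 h before or 4 h after challenge.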

Test [7] deals with Rattus norvegicus. Kind of test: Compound was evaluated in vivo for inhibition of Ovalbumin induced rhinitis in anesthetized rats 30 min after intravenous administration. The class given is functional. As to conditions: 0.5 h, read-out: ID50 (the source's name). Summed up:
as §2

In test [8] the test system is Cavia porcellus. Kind of test: Inhibition of Late Phase Eosinophilia in Bronchoalveolar Lavage (BAL) of Guinea Pigs 4 hr after intraperitoneal administration at a dose 5 mg/kg. Format: functional. As to conditions: ip. In outline: as §3
Test [9] is filed under the species Cavia porcellus. Kind of test: Inhibition of Carbachol-induced contraction of guinea pig trachea by the compound at a concentration of 100 uM. Format: functional. In outline:
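Guinea pig tracheal spirals in Tyrode solution at 37 °C, carbogen, isotonic 2 g preload. Contracted with carbachol 0.164 µM until stable; after isoprenaline relaxation and washout, carbachol re-applied and test compound added cumulatively. Relaxation calculated as a percentage at each concentration.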

The subject of test [10] is Cavia porcellus. Kind of test: Inhibition of Late Phase Eosinophilia in Bronchoalveolar Lavage (BAL) of Guinea Pigs 4 hr after peroral administration at a dose of 30 mg/kg. The class given is functional. Conditions: route oral. In outline:
as §3

Test [11] is filed under the species Mus musculus. Nature of the test: Percent inhibition of anti-CD3 mAb stimulated interleukin-4 release from mice splenocytes by 10 uM compound. Format: functional.
The species entered for test [12] is Mus musculus. Kind of test: Compound was evaluated for IL 5 production inhibition from mice splenocytes stimulated by anti-CD3 mAb. The class given is functional. Summed up:
as §1

Test [13] is filed under the species Mus musculus. Nature of the test: Percent inhibition of anti-CD3 mAb stimulated interleukin-5 release from […] by 10 uM. Format: functional. In outline:
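D10.G4.1 Th-2 cells (4 × 10⁴/well) in medium without Rat T-STIM for 3.5 h, then exposed to drug at 10 µM for 30 min and stimulated with anti-CD3 mAb (final 1:100) for 16 h. IL-4 or IL-5 content of the supernatant is read against solvent control. Mean of three experiments, each run in duplicate.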

The test system of test [14] is Cavia porcellus. Kind of test: Inhibition of Late Phase Eosinophilia in Bronchoalveolar Lavage (BAL) of Guinea Pigs 2 hr after intraperitoneal administration at a dose of 10 mg/kg. As to conditions: ip. The class given is functional. In outline: as §3
Test [15] relates to Rattus norvegicus. Kind of test: Compound was evaluated in vivo for inhibition of Ovalbumin induced rhinitis in anesthetized rats 60 min after peroral administration. The class given is functional. Conditions: po, 1 h, read-out: ID50 (the source's name). In outline:
as §2

Usually pIC50 stands for −log10 of the IC50, conventionally taken in molar units. Lower therefore signals a high IC50. The inhibition in vivo is the share of the control response that was lost under treatment. A high value points to strong suppression. By inhibition is commonly meant the percentage by which the read-out fell short of the control. The low end stands for a response near the control, the high end for a response far below the control.

pIC50: −log10 of the molar value.

`C[C@@H]1C[C@H]2[C@@H]3CCC4=CC(=O)C=C[C@]4(C)[C@@]3(F)[C@@H](O)C[C@]2(C)[C@@]1(O)C(=O)CO` [DEXAMETHASONE]: the pIC50 in the test filed under Mus musculus [1] is 8.33; in the test listed under Mus musculus [2], 8.46.

For the compound `COc1ccc(CCN(C)CCCC(C#N)(c2ccc(OC)c(OC)c2)C(C)C)cc1OC` (stereo unspecified) [VERAPAMIL], the pIC50 in the test listed under Rattus norvegicus [3] was 5.89.

In the test on Rattus norvegicus [4], `c1ccc(CN(CC2=NCCN2)c2ccccc2)cc1` [ANTAZOLINE] had a pIC50 of 5.90.

For the compound `CC(C)(C)c1ccc(C(O)CCCN2CCC(C(O)(c3ccccc3)c3ccccc3)CC2)cc1` (stereo unspecified) [TERFENADINE], the negative-log IC50 (pIC50) in the test listed under Mus musculus [1] is 5.31; in the test filed under Mus musculus [2], 5.40.

As for `COc1ccc(CN(CCN(C)C)c2ccccn2)cc1` [PYRILAMINE], in the test with Rattus norvegicus [4], the pIC50 was 5.13.

For the compound `O=C(Cc1cn(Cc2ccc(F)cc2)c2ccccc12)Nc1ccncc1`, the pIC50 in the test filed under Rattus norvegicus [5] was 7.80; in the test filed under Rattus norvegicus [3], 7.68; in the test with Rattus norvegicus [4] it was 6.60; in the test listed under Mus musculus [12], 5.82; in the test filed under Mus musculus [1], 5.10. Also, the inhibition in vivo at 30 mg/kg in the test with Cavia porcellus [6] turned out to be 35%; in the test with Cavia porcellus [10], 28%. Moreover, the ED50 with Rattus norvegicus [7] came out at 0.005 mg/kg; in the test on Rattus norvegicus [15] it was 0.46 mg/kg. In the test with Cavia porcellus [8], this compound gave an inhibition in vivo at 5 mg/kg of 41%. Also, the inhibition at 100 µM in the test filed under Cavia porcellus [9] is 36%. The inhibition at 10 µM worked out at 63% in the test listed under Mus musculus [11] and 100% in the test listed under Mus musculus [13]. This compound also registered an inhibition in vivo at 10 mg/kg in the test on Cavia porcellus [14] of 59%.

(Values after ChEMBL document CHEMBL1132585, “New N-(pyridin-4-yl)-(indol-3-yl)acetamides and propanamides as antiallergic agents” (J Med Chem, 1999).)
